Measured values of several laboratories.
Lines come from different studies, so protocols differ.
Cell line: Vero
Read-out: cell growth or viability

Structure (SMILES) | test | setting | CC50
CC(C)(C)NC(=O)N[C@H](C(=O)N1C[C@H]2[C@@H]([C@H]1C(=O)NC(CC1CCC1)C(=O)C(N)=O)C2(C)C)C(C)(C)C (stereo partly drawn) | neutral red | 48 h | > 100 µM
CC(C)C[C@H](NC(=O)OCc1ccccc1)C(=O)N[C@@H](CC(C)C)C(=O)N[C@@H](CC(C)C)C(=O)C(=O)Nc1ccccc1 | ATP luminescence | 48 h | 16 µM
C=C(c1ccc(C(=O)O)cc1)c1cc2c(cc1C)C(C)(C)CCC2(C)C | WST-1 | 18 h | > 40 µM
COC(=O)N[C@H](C(=O)N1C[C@H](n2cc(-c3ccccc3)nn2)C[C@H]1c1ncc(-c2ccc(-c3ccc(-c4cnc([C@@H]5C[C@@H](n6cc(-c7ccccc7)nn6)CN5C(=O)[C@@H](NC(=O)OC)C(C)C)[nH]4)cc3)cc2)[nH]1)C(C)C |  |  | > 100 µM
CCC(CC)COC(=O)[C@H](C)N[P@](=O)(OC[C@H]1O[C@@](C#N)(c2ccc3c(N)ncnn23)[C@H](O)[C@@H]1O)Oc1ccccc1 |  |  | > 13 µM
FC(F)(F)c1cccc(Nc2nc(NCCOc3ccccc3)nc3[nH]cnc23)c1 | ATP luminescence |  | > 200 µM
COc1cc2ncnc(Nc3ccc(F)c(Cl)c3)c2cc1OCCCN1CCOCC1 | resazurin |  | > 60 µM
CC(C)(C)[C@H](NS(=O)(=O)C(F)(F)F)C(=O)N1[C@@H]2CC[C@@H](C2)[C@H]1C(=O)N[C@@H](C[C@@H]1CCNC1=O)C(=O)c1nc2ccccc2s1 |  | 48 h | > 50 µM
COC(=O)N[C@H](C(=O)N1C[C@@H](n2cc(C(=O)OC)nn2)C[C@H]1c1ncc(-c2ccc(-c3ccc(-c4cnc([C@@H]5C[C@H](n6cc(C(=O)OC)nn6)CN5C(=O)[C@@H](NC(=O)OC)C(C)C)[nH]4)cc3)cc2)[nH]1)C(C)C |  |  | > 100 µM
CCOC(=O)c1c(NCc2ccc(SC)cc2)c2cccc(C)c2[nH]c1=O | MTS | 48 h | > 100 µM
CCN(CC)CCNC(=O)c1c(C)[nH]c(/C=C2\C(=O)Nc3ccc(F)cc32)c1C | resazurin |  | 25 µM
Clc1ccc(C(Cn2ccnc2)OCc2csc3c(Cl)cccc23)c(Cl)c1 (stereo not drawn) | WST-1 | 18 h | ~21.2 µM
C#Cc1cccc(Nc2ncnc3cc(OCCOC)c(OCCOC)cc23)c1 | resazurin |  | > 60 µM
O=C(NCc1ccc(F)cc1)c1cccc(Nc2ccc(-c3ccccc3)nn2)c1 | MTS | 48 h | > 100 µM
COc1ccc(C[C@H](NC(=O)[C@H](C)NC(=O)CN2CCOCC2)C(=O)N[C@@H](Cc2ccccc2)C(=O)C(=O)Nc2ccccc2)cc1 | ATP luminescence | 48 h | 71.1 µM
